The nature of test [1]: inhibitors of TNFa-induced NFkB p65 translocation, primary screen, imaging, HUVEC, MLSMR starter and 10KST1 sets (AID 438;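 active = inhibition above 20% together with a positive visual image hit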;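 also: compound added about 3h40 before a 20 min TNFalpha stimulation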;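 as to inhibition: signal is the nuclear over cytoplasmic p65 intensity ratio per well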). Conditions: HUVEC TNFa-induced p65 nuclear translocation; cell count: measured here: nuclei count (cytotoxicity indicator), at 2.08 µM; inhibition: at 2 µM, stronger effect = higher value, 0% TNFa-plus-vehicle, 100% no-TNFa wells.
Test [2] can be described thus: inhibitors of mutant huntingtin aggregation, primary screen, imaging, exon1htt(103Q)mCFP cells, high-content imaging (AID 483;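 active = visual image review flags a hit and inhibition of aggregation exceeds 20%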;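 also: compound exposure lasted 3 days before fixation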;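 as to nuclei count: percent of the per-plate median nuclei count of sample wells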). The settings on record: exon1htt(103Q)mCFP cell line, aggregate imaging, at 2 µM; inhibition of aggregation: stronger effect = higher value; nuclei count: measured here: cell count, toxicity.
Test [3] in a line: inhibitors of E-selectin induction by TNFa, primary screen, imaging, HUVEC, immunofluorescence, MLSMR starter and 10KST1 sets (AID 487;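 active = visually confirmed hit in the image check and inhibition above 20%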;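 as to inhibition: signal is fraction of cell area covered by stained E-selectin grains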;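 as to nuclei count: 100% = median nuclei count of all wells on the same plate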). The settings on record: HUVEC TNFalpha-induced E-selectin immunofluorescence imaging, at 2 µM; inhibition: stronger effect = higher value; nuclei count: measured here: cell number, toxicity.
For test [4], the target named is Voltage-gated potassium channel subunit beta-2 (Rattus norvegicus) (UniProt P62483). Description: KvBeta enzyme negative modulators, primary screen, biochemical, NADPH fluorescence (AID 622;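 active = fluorescence slope higher than the sample average by over 3 SD, cut at about -0.22 in these data, passing the limit was not always enough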;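 also: slope of raw intensity against log time taken from 70 to 1610 s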). The settings on record: recombinant KvBeta, 4-cyanobenzaldehyde reduction, at 10 µM, stronger effect = higher value.
The target is the same in test [5]. Description: KvBeta positive modulators, primary screen, biochemical, NADPH fluorescence (AID 623;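 active = NADPH fluorescence slope more negative than the mean of all samples by about 3 SD, 99.7% confidence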;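 also: fluorescence intensity change per second fitted from 20 to 320 s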). The settings on record: Recombinant KvBeta, NADPH fluorescence decrease slope, 10 min; at 10 µM; stronger effect = lower value.
Test [6] has as its target Muscarinic acetylcholine receptor M4 (Homo sapiens) (UniProt P08173). Description: compounds altering M4/GIRK thallium flux, either direction, primary screen, M4 allosteric agonist project, cell-based, HEK293 M4/GIRK, BTC-AM (AID 625).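 Also: thallium influx through GIRK channels coupled to M4 in HEK293 cells with BTC-AM dye.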 The settings on record: at 10 µM, actives lie on both sides. The procedure, abridged: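 assay system = HEK293 cells with M4 receptor and GIRK channels | medium = pH 7.3 thallium assay buffer | doses = 10 µM final, single point | timing = cells overnight at 37 °C, BTC-AM loading 1 h, reads 2 min total | signal = BTC-AM fluorescence, 1 Hz kinetic reads | read-out = post-addition slope, 15–24 s, of baseline-normalized fluorescence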

Test [7] in a line: inhibitors of Sendai virus-induced IRF3 signaling, primary screen, TLR/RLR signaling modifier project, cell-based, Sendai virus stimulus, luciferase, 10K MLSCN set (AID 602276;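 active = inhibition at or above 50% at 10 µM; inactive = inhibition below 50%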;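 also: firefly luciferase from ISG56 promoter only with Renilla not read in this screen; 0% = Sendai virus plus DMSO and 100% = medium plus DMSO without virus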). Conditions: HEK293 RL24 IRF3 luciferase reporter, at 10 µM, stronger effect = higher value. (In general: Reporter assays use an easily measured gene product as a stand-in for the process of interest.)
A short description of test [8]: inhibitors of poly I:C-induced TLR3 signaling, primary screen, cell-based, poly I:C stimulus, luciferase, 10K MLSCN set (AID 602277;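 active = inhibition of the reporter signal at or above 50%; inactive = inhibition below 50%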). Conditions: HEK293-TLR3 RL24 IRF3 luciferase reporter, at 10 µM, stronger effect = higher value.

Calls of active or inactive are those of the source.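 The calls were made as follows, unless noted: active = fluorescence slope after compound addition differing from the mean of all tested samples at 99.7% confidence, mostly higher but some lower; inactive = the rest.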

In general, inhibition refers to the drop in the measured response relative to a control, in per cent.

Sequence of Voltage-gated potassium channel subunit beta-2 (Rattus norvegicus) (P62483 whole entry, looked up): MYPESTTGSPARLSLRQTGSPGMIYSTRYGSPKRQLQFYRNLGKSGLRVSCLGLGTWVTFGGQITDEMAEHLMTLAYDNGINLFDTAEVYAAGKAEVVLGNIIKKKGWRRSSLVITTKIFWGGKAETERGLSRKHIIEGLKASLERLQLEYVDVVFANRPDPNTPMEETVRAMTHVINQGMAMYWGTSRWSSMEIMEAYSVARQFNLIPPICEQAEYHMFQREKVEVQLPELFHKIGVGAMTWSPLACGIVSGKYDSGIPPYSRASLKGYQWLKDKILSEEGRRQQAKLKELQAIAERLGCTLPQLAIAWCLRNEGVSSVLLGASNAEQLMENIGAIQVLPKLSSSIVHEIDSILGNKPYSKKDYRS
Sequence of Muscarinic acetylcholine receptor M4 (Homo sapiens) (P08173 whole entry, looked up): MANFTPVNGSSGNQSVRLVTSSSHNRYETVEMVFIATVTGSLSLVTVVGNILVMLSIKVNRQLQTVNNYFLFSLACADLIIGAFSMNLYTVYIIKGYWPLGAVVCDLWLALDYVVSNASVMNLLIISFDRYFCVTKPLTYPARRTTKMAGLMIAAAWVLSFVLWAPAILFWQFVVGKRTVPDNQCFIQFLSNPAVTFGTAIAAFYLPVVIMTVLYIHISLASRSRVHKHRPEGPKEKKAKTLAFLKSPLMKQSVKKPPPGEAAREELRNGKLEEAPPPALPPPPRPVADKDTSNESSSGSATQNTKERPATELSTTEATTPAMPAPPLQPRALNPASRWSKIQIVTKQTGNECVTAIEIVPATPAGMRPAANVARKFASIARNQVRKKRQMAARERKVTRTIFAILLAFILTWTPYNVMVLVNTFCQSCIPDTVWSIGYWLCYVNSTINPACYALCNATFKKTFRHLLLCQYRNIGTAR

Consider `CCCOc1ccc([C@@H]2C3CN(C(=O)OCC)CC=C3C(C#N)=C(N)C2(C#N)C#N)cc1OC` (stereo partly drawn), for which, in test [1], the cell count amounted to 743. In addition, the inhibition in test [1] was -23.3% (inactive); in test [3], -44.9% (inactive); in test [7], 11% (inactive); in test [8], -2.37% (inactive). The inhibition of aggregation in test [2] was 14.7% (inactive). Further, the figures for the nuclei count in test [2] and in test [3] were 102% and 112%, respectively. Moreover, the fluorescence slope in test [4] was -0.237 (inactive); in test [6] it was 0.00528 (inactive). Besides, in test [5], the NADPH fluorescence slope is -2.5e-05 (inactive).
`Cc1noc(C)c1S(=O)(=O)N1CCC(C(=O)N2CCN(Cc3ccc4c(c3)OCO4)CC2)CC1`: the cell count in test [1] amounted to 721. Moreover, the inhibition is -6.9% (inactive) in test [1], -40.5% (inactive) in test [3], 13.4% (inactive) in test [7] and 17.8% (inactive) in test [8]. Also, the inhibition of aggregation in test [2] was 8.9% (inactive). The nuclei count in test [2] came to 107%; in test [3], 103%. In addition, the fluorescence slope in test [4] was -0.498 (inactive); in test [6] it was 0.00556 (inactive). The NADPH fluorescence slope in test [5] is 1.3e-06 (inactive).
Turning to `CCCCC(NC(C)=O)c1nc2ccccc2n1CCC` (stereo not drawn), the cell count in test [1] stood at 294. The inhibition was -3.7% (inactive) in test [1], 37.8% (inactive) in test [3], 22.7% (inactive) in test [7] and 16.8% (inactive) in test [8]. In addition, in test [2], the inhibition of aggregation is 24.6% (inactive). Moreover, the nuclei count in test [2] came to 82.4%; in test [3], 94.3%. In addition, the results for the fluorescence slope in test [4] and in test [6] were -0.454 (inactive) and 0.00541 (inactive), respectively. Also, the NADPH fluorescence slope in test [5] was -2.6e-05 (inactive).
Turning to `CCOC(=O)C1CCCN(S(=O)(=O)c2cccs2)C1` (stereo not drawn), in test [1], the cell count is 243. The inhibition in test [1] is 11.2% (inactive); in test [3], -8.8% (inactive); in test [7] it was -3.56% (inactive); in test [8], 4.98% (inactive). Besides, the inhibition of aggregation in test [2] is -5.5% (inactive). The nuclei count in test [2] was found to be 95.8%; in test [3] it was 95.2%. The fluorescence slope in test [4] is -0.479 (inactive); in test [6], 0.00471 (inactive). For the same molecule, in test [5], the NADPH fluorescence slope is 1.6e-05 (inactive).
`O=C(CCSc1ccccc1)N1CCOCC1`: the cell count in test [1] worked out at 339. The inhibition in test [1] is 0.4% (inactive); in test [3], -90.9% (inactive); in test [7] it was -18.7% (inactive); in test [8] it was -64.6% (inactive). The inhibition of aggregation in test [2] was -7.3% (inactive). In addition, the nuclei count in test [2] was 104%; in test [3], 105%. The fluorescence slope in test [4] is -0.562 (inactive); in test [6], 0.00456 (inactive). Moreover, the NADPH fluorescence slope in test [5] was -0.000154 (inactive).
For the molecule `COc1ccc(CC(=O)Nc2ccc(-c3nnc(-c4ccc(C)cc4)o3)cc2)cc1`, in test [1], the cell count was found to be 411. In addition, the inhibition in test [1] was 0.5% (inactive); in test [3], -101% (inactive); in test [7], 8.75% (inactive); in test [8], 18.4% (inactive). Also, the inhibition of aggregation in test [2] is -17.7% (inactive). Further, the nuclei count in test [2] is 102%; in test [3], 109%. In addition, the fluorescence slope in test [4] was -0.454 (inactive); in test [6], 0.0071 (inactive). In test [5], the NADPH fluorescence slope was -9.3e-06 (inactive).
As for `COC(=O)C1=C(C)NC(=O)C1(NC(=O)CN1CCCC1=O)C(F)(F)F` (stereo not drawn), the cell count in test [1] worked out at 879. The inhibition in test [1] is 3.6% (inactive); in test [3], -79.8% (inactive); in test [7] it was 9.49% (inactive); in test [8], 21.7% (inactive). For the same molecule, in test [2], the inhibition of aggregation is 6.7% (inactive). The nuclei count in test [2] came out at 106%; in test [3], 133%. In addition, the fluorescence slope in test [4] is -0.435 (inactive); in test [6], 0.00621 (inactive). Besides, the NADPH fluorescence slope in test [5] was -7.2e-05 (inactive).
As for `Cc1cc(C)n2cc(CSCc3ccco3)nc2n1`, the cell count in test [1] came out at 566. The inhibition in test [1] was -13.6% (inactive); in test [3], 18.2% (inactive); in test [7], 11.1% (inactive); in test [8], 8.26% (inactive). In addition, the inhibition of aggregation in test [2] is 4.9% (inactive). The nuclei count in test [2] was 89.3%; in test [3] it was 88.2%. Further, the fluorescence slope in test [4] is -0.238 (inactive); in test [6], 0.00628 (inactive). The NADPH fluorescence slope in test [5] is -2.7e-05 (inactive).
For `Cc1ccc(N2CC(C(=O)Nc3nnc(C)s3)CC2=O)cc1` (stereo not drawn), the cell count in test [1] amounted to 622. The inhibition in test [1] was 0% (inactive); in test [3], 21.8% (inactive); in test [7], 18.6% (inactive); in test [8] it was 14.5% (inactive). Moreover, in test [2], the inhibition of aggregation was -10.8% (inactive). Also, the nuclei count in test [2] worked out at 95.6%; in test [3] it was 103%. Besides, the fluorescence slope is -0.542 (inactive) in test [4] and 0.00498 (inactive) in test [6]. For the same molecule, in test [5], the NADPH fluorescence slope was -3e-05 (inactive).
Turning to `Cc1ccc(CNC(=O)c2coc(=O)c3ccccc23)o1`, in test [1], the cell count worked out at 581. Also, the inhibition is 0.6% (inactive) in test [1], 58.5% (inactive) in test [3] and 98.4% (active) in test [8]. Further, the inhibition of aggregation in test [2] was 4.6% (inactive). For the same molecule, the nuclei count in test [2] is 102%; in test [3], 55.6%. For the same molecule, the fluorescence slope is -0.445 (inactive) in test [4] and 0.00482 (inactive) in test [6]. Besides, the NADPH fluorescence slope in test [5] is -0.000402 (inactive).
On to `O=S1(=O)Nc2c(ccc3cccnc23)-c2ccccc21`, for which the cell count in test [1] amounted to 318. Further, the inhibition in test [1] was 77.8% (active); in test [3], 47.4% (inactive); in test [7], -4.82% (inactive); in test [8] it was -17.5% (inactive). The inhibition of aggregation in test [2] was -31.5% (inactive). Further, the nuclei count in test [2] worked out at 50.8%; in test [3] it was 94.2%. Also, the values for the fluorescence slope in test [4] and in test [6] were -0.465 (inactive) and 0.00395 (inactive), respectively. The NADPH fluorescence slope in test [5] was -0.000334 (inactive).
For `COc1ccc(-c2noc(C3CCCN(C(=O)CCc4ccccc4)C3)n2)cc1` (stereo not drawn), the cell count in test [1] worked out at 383. The inhibition in test [1] is -3.5% (inactive); in test [3], -83.2% (inactive); in test [7], 12.3% (inactive); in test [8] it was 1.57% (inactive). The inhibition of aggregation in test [2] was 18.4% (inactive). Besides, the values for the nuclei count in test [2] and in test [3] were 101% and 57.8%, respectively. In addition, the fluorescence slope in test [4] is -0.454 (inactive); in test [6], 0.00551 (inactive). In addition, the NADPH fluorescence slope in test [5] was -5e-06 (inactive).
`CC(=O)Nc1ccc(S(=O)(=O)N2CCSC2c2ccccc2)cc1` (stereo not drawn): the cell count in test [1] was 241. Further, the inhibition in test [1] is -12.1% (inactive); in test [3], -34.7% (inactive); in test [7], 18.3% (inactive); in test [8], 22% (inactive). Also, the inhibition of aggregation in test [2] is -8.7% (inactive). Moreover, the nuclei count in test [2] was found to be 106%; in test [3], 76.2%. The fluorescence slope is -0.552 (inactive) in test [4] and 0.00574 (inactive) in test [6]. For the same molecule, the NADPH fluorescence slope in test [5] was -3.6e-05 (inactive).
With `CCOC(=O)CSc1nc2cc(C(=O)NCc3ccco3)ccc2c(=O)n1C1CCCCC1`, in test [1], the cell count is 455. The inhibition in test [1] is 4.3% (inactive); in test [3], 10% (inactive); in test [7] it was 12.1% (inactive); in test [8], 18.6% (inactive). In test [2], the inhibition of aggregation was -11.8% (inactive). The nuclei count in test [2] is 92%; in test [3], 93.7%. The fluorescence slope in test [4] was -0.397 (inactive); in test [6], 0.00847 (inactive). For the same molecule, the NADPH fluorescence slope in test [5] was -5.9e-05 (inactive).
